Compounds with a hit are over-represented: about 5.3% of the library has one in this group of screens.
PLK1 PBD inh: blocks phosphopeptide binding to human Plk1 polo box domain | P53350 | inhibition, %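 (tested at about 20 µM)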 | AID 693 | 97,000 compounds, 0.13% hits | Plk1 PBD phosphopeptide binding, fluorescence polarization; in the data active = inhibition above about 34%, passing the limit was not always enough
HIV Rev-RRE inh: HIV Rev-RRE protein-RNA interaction inhibition; 97,000 compounds, 0.79% hits; inhibition, % at 8 µM; P05866; Rev peptide-RRE RNA binding, FRET;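 active = inhibition above the screen-wide mean plus 3 SD, cut at about 35% in these data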;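 note: 0% = median DMSO wells and 100% = median Neomycin B control wells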
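Probe or stimulus: fluorescein-Rev peptide as binding partner; assay system: Cy5-tagged RRE RNA duplex with fluorescein-tagged Rev peptide; timing: 5 min compound–RNA preincubation, then 15 min with peptide, 25 °C; medium: HEPES pH 7.5 buffer with KCl, MgCl2, NaCl and EDTA; signal: fluorescein-to-Cy5 FRET, 480 nm excitation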
EphB4 ephrin blk: blocks human EphB4 binding to ephrin-B2; inhibition, % at 7 µM; EphB4 LBD / TNYL-RAW-Alexa532 peptide, fluorescence polarization; P54760; AID 720; 97,000 compounds, 0.15% hits;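 active = inhibition above the screen-wide mean inhibition plus 3 SD, cut at about 15% in these data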;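 note: 0% = DMSO wells and 100% = excess unlabeled TNYL-RAW peptide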
FAK blocker: blocks human focal adhesion kinase activity | inhibition, %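 (tested at 7 µM)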 | biochemical FAK kinase activity assay | Q05397 | 97,000 compounds, 0.84% hits; in the data active = inhibition above about 19%;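 note: 0% = DMSO and 100% = reference compound high control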
Cav32 inh: blocks human Cav3.2 T-type calcium channel; O95180; B-score at 10 µM; Cav3.2-expressing cells, Fluo-4 calcium fluorescence FDSS; active compounds read low; 100,000 compounds, 4% hits;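 active = single-dose well whose peak fluorescence ratio is a statistical outlier from its plate by either plate-standardised score or position-corrected B-score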
Target sequence (O95180 whole entry, looked up): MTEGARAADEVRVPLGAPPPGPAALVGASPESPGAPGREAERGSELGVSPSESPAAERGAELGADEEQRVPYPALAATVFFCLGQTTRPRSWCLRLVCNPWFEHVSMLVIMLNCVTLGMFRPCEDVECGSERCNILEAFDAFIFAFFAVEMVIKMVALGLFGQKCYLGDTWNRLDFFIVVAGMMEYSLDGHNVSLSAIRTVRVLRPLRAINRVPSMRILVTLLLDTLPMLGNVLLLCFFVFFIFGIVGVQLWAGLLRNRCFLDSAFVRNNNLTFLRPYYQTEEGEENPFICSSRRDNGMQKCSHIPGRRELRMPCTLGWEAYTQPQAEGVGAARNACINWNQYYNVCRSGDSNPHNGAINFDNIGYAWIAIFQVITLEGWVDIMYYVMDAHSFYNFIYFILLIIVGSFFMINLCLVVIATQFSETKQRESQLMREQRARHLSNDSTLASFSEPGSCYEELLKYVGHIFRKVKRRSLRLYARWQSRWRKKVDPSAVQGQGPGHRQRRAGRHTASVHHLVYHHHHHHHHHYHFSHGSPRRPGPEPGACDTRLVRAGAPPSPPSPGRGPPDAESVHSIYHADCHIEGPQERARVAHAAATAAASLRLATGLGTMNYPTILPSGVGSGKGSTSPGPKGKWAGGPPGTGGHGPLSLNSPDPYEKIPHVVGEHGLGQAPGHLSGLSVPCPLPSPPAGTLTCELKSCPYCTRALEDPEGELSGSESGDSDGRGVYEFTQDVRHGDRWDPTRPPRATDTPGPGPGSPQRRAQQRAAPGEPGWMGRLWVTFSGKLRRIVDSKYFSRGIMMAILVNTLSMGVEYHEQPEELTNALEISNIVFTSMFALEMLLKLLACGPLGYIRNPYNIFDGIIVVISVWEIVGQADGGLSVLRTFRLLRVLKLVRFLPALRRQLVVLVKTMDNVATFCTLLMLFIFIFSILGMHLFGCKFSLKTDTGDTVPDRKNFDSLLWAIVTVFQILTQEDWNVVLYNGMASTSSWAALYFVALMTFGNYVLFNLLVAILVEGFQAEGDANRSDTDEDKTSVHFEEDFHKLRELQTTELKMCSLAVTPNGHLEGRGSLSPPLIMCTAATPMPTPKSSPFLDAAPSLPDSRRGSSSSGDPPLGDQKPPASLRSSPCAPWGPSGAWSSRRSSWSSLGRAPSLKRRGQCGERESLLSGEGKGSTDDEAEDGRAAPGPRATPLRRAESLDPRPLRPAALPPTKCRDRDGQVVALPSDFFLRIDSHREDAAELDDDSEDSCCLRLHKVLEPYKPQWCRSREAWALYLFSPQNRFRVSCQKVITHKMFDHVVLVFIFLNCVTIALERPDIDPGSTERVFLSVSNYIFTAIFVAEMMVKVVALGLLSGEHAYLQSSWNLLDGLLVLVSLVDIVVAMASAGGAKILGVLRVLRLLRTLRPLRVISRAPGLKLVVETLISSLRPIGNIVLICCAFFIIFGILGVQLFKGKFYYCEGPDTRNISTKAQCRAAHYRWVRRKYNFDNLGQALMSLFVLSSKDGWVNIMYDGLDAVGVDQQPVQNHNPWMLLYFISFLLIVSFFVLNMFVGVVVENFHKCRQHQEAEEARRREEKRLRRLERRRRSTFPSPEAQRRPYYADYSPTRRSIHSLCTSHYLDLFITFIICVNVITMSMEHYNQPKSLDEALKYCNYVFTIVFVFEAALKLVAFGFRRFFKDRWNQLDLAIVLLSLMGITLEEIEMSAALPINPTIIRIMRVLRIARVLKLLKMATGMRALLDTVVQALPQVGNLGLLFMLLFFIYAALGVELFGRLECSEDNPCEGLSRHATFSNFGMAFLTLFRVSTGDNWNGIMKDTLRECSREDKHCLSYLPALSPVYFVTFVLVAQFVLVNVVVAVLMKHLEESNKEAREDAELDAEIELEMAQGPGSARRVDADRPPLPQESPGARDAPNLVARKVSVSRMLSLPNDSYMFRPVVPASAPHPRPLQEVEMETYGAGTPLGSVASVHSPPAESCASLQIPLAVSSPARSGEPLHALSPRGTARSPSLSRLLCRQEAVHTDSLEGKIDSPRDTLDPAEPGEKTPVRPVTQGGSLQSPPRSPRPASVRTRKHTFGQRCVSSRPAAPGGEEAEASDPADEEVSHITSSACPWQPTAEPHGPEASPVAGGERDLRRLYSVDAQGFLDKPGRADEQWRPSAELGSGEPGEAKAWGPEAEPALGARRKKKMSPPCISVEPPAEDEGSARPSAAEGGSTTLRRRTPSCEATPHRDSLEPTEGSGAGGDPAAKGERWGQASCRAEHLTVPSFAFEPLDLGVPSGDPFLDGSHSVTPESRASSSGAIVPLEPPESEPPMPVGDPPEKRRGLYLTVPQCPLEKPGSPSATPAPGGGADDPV
PLK1 inh: blocks human PLK1 kinase activity. 97,000 compounds, 0.53% hits. P53350. inhibition, % at 10 µM. recombinant PLK1 kinase, TR-FRET peptide phosphorylation;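 active = inhibition of 50% or more in the single-concentration screen; inactive = inhibition below 50%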;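 note: 0% = DMSO max control and 100% = H-89 dihydrochloride min control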
An asterisk follows results filed as active; x = not tested or not shown; [ ] = dose if it differs, or a comment.

SMILES | PLK1 PBD inh | HIV Rev-RRE inh | EphB4 ephrin blk | FAK blocker | Cav32 inh | PLK1 inh
CCc1nnc(NC(=O)Cn2nc(-c3ccccc3OC)ccc2=O)s1 | -27.3 | 2.7 | -6.0 | 2.3 | -0.499 | -9.4
Cc1cc(C(F)(F)F)n(-c2nc(C(=O)Nc3ccccc3Oc3ccccc3)cs2)n1 | -20.5 | 11.1 | -1.1 | -0.3 | -4.37* | -23.1
Cc1cccc(CSc2nnc(-c3cccs3)n2Cc2ccco2)c1 | 7.0 | 6.7 | 0.2 | 5.0 | -5.54* | -7.0
CC[N+]1(C)CCC(=C2c3ccccc3CC(=O)c3sccc32)CC1 (centres undefined) | -10.5 | 0.3 | 7.5 | 0.2 | 0.174 | -8.7
CC1=C(C(=O)OCC(C)C)C(c2cccc(F)c2)N2C(=O)C(C)SC2=N1 (centres undefined) | 34.7 | 2.2 | -2.4 | 13.3 | -6.14* | -6.4
O=C(CCCCCCN1C(=O)c2ccccc2C1=O)N1CCC(c2ccccc2)C1 (centres undefined) | -9.6 | 1.2 | -7.9 | 0.7 | -4.32* | -9.3
N#CC1=C(N)SC(N)=C(C#N)C1CCC1CCCCC1 | -1.4 | 67.6* | -1.8 | 0.3 | -0.115 | -19.8
COCCN1C(=O)N[C@@H](c2ccccc2)C(C(C)=O)=C1C | x | x | x | x | 0.836 | x
C[C@]12CC[C@@H]3c4ccc(O)cc4CC[C@H]3[C@@H]1C[C@@H](O)[C@@H]2O | x | x | x | x | -4.57* | x
Cc1cc(Cl)ccc1NC(=O)CN1CCC(C(O)(c2ccccc2)c2ccccc2)CC1 | -10.2 | 2.4 | -5.6 | 5.7 | -4.26* | -11.8
CC1=C(C(=O)OC(C)C)C(c2cccc(F)c2)N2C(=O)C(C)SC2=N1 (centres undefined) | 11.4 | -5.2 | -10.0 | -5.0 | -2.28 | 11.9
COc1ccc(N2CCN(C(c3cc(OC)ccc3OC)c3nnnn3CC3CCCO3)CC2)cc1 (centres undefined) | -13.2 | 0.2 | -1.8 | -1.0 | -0.327 | -11.3
COCc1cc(C)nc(N2CCNCC2)c1C#N | 1.4 | 2.6 | -1.0 | 1.9 | 0.545 | -8.8
Cc1[nH]nc2c1C(c1ccc(F)cc1)C(C#N)=C(N)O2 (centres undefined) | 7.8 | 3.3 | 8.0 | 5.1 | 0.0426 | 56.7*
O=C1CC(C2CCCO2)C(=O)N1c1ccccc1 (centres undefined) | -11.9 | 4.7 | 4.2 | 1.5 | 0.468 | -8.3
CC(C)c1ccccc1OCCNS(C)(=O)=O | -31.0 | 0.7 | -6.6 | -1.7 | -0.148 | -13.9
CC(=O)n1nc(-c2ccccc2)nc1NCc1ccc(F)cc1 | 10.4 | 3.8 | -2.3 | 0.1 | -4.65* | -2.2
CCCN(CCC)S(=O)(=O)c1ccc(C(=O)N2CCOCC2)cc1 | -16.2 | 4.5 | -5.0 | -0.2 | 0.321 | 0.0
CCOC(=O)c1c(NC(=O)CSc2nnc(C)s2)sc2c1CCC(CC)C2 (centres undefined) | -10.6 | -2.4 | -6.9 | 3.3 | -2.66 | -21.4
O=C(CN(Cc1ccc2c(c1)OCO2)C(=O)CSc1nc2ccccc2o1)NC1CCCCC1 | 8.1 | 6.3 | 14.7 | 3.5 | -3.93* | -7.3
COc1ccc(N2C(=O)CC2(/C=C/c2ccccc2OC)C(=O)NC2CCCC2)cc1 (centres undefined) | 22.7 | 2.3 | -7.3 | -0.5 | -5.39* | -5.5
CCn1c2ccccc2c2cc(NC(=O)c3cc(OC)c(OC)c(OC)c3)ccc21 | 5.3 | -6.5 | -5.1 | -3.4 | -0.428 | -13.4
COC(=O)C(Cc1ccccc1)NC(=O)COc1ccc(C(C)(C)C)cc1 (centres undefined) | -10.7 | -0.8 | 2.2 | -1.8 | -6.09* | -5.5
CCC(C)NC(=O)C1=C(C)C(=O)OC12CCC(C)CC2 (centres undefined) | x | x | x | x | -0.165 | x
CCCC(=O)O[C@@H]1C[C@@H](C)N(C(=O)c2ccccc2)c2ccc(C)cc21 | -20.6 | -3.4 | -5.4 | -5.1 | -4.06* | -0.5
SMILES | PLK1 PBD inh | HIV Rev-RRE inh | EphB4 ephrin blk | FAK blocker | Cav32 inh | PLK1 inh
CC(Nc1nc(N2CCCCC2)nc2ccccc12)c1ccccc1 (centres undefined) | -31.8 | 12.8 | 5.8 | -1.5 | -6.98* | -14.2
CN(C)c1ccc(/C=C2\SC(=S)N(Nc3ncc(C(F)(F)F)cc3Cl)C2=O)cc1 | -32.0 | 138.0*[fluorescence artefact?] | -4.1 | -2.0 | -5.06* | -75.0
Cc1noc(C)c1C(=O)NCCc1ccccc1 | 7.2 | 3.0 | 1.7 | 0.2 | 1.47 | -11.4
COc1ccc(OC)c(NC(=O)CSc2nnc(C)n2Cc2ccccc2)c1 | 0.7 | 3.9 | -1.9 | -2.2 | 1.18 | -0.2
Cc1ccccc1NC(=O)c1ccc(CN2CCC(Cc3ccccc3)CC2)cc1 | -9.1 | 8.4 | -4.3 | 3.8 | -7.07* | -10.9
Cc1cc(Cl)ccc1NC(=O)CSc1nnc(Cc2cccs2)n1Cc1ccco1 | 12.4 | 10.2 | -3.8 | 2.6 | -7.65* | -8.6
COc1ccc(-n2c(Cc3cccn3C)nnc2SCC(=O)Nc2cccc(C)c2C)cc1 | -3.9 | -2.2 | -5.5 | -6.8 | -4.03* | -2.5
Cc1ccc(NC2=NCC(=O)N2C2CCCC2)c(C)c1 | -8.5 | 2.1 | 0.3 | 1.1 | x | -10.2
CCOC(=O)C[C@H]1c2ccc(C(F)(F)F)cc2S(=O)(=O)N1C(C)C | x | x | x | x | 0.301 | x
COc1ccccc1N1CCN(C(=O)Nc2cccc(Cl)c2)CC1 | 8.4 | 4.2 | -0.4 | 0.8 | -1.28 | -7.4
COc1cc(/C=C2\SC(c3ccc(C)cc3)=NC2=O)cc(OC)c1OC | -5.7 | 50.6* | -8.5 | -0.9 | -0.987 | -13.3
CC(=O)c1sc(NC(=O)C2(F)C(F)(F)C(F)(F)C(F)(F)C(F)(F)C2(F)F)nc1C | x | x | x | x | -4.01* | x
O=C(O)c1ccc(S(=O)(=O)N2CCC(c3nc(-c4ccccc4Cl)no3)CC2)cc1 | 3.0 | -7.0 | 1.5 | -8.7 | 0.266 | -18.4
COCC(=O)n1nc(-c2ccc(Cl)cc2)nc1NCc1ccc(F)cc1 | 1.1 | 10.8 | 3.2 | 1.7 | -0.244 | -1.5
CCc1cccc(C)c1NC(=S)NCCc1c(C)[nH]c2ccc(C)cc12 | x | x | x | x | -3.36* | x
O=C(CSC1CC(=O)N(CCc2ccccc2)C1=O)Nc1ccc(Br)cc1 (centres undefined) | 8.0 | 16.0 | 3.4 | 1.9 | -4.81* | -6.2
CC1CCN(C(=O)CSc2nc3ccccc3c(=O)n2Cc2ccc3c(c2)OCO3)CC1 | 13.9 | -2.5 | 1.8 | 7.1 | -4.87* | -15.5
COC(=O)c1cc(COc2ccc3c(c2)oc(=O)c2ccccc23)c(C)o1 | 16.6 | 0.3 | -3.7 | -3.1 | -0.427 | 12.0
Cc1ccc(-c2nnn(CC(=O)N(c3ccccc3)C(C(=O)NCC3CCCO3)c3ccc(Cl)cc3)n2)cc1 (centres undefined) | 7.7 | -0.1 | -3.6 | 2.7 | -4.65* | -4.4
N#Cc1c(SCc2ccccc2)nc(N2CCOCC2)c2c1CCCC2 | 3.2 | 21.0 | 11.3 | 2.1 | -5.4* | -9.0
c1ccc(CCn2nnnc2CN2CCCc3ccccc32)cc1 | -1.6 | 28.8 | -7.9 | 4.4 | -2.11 | -15.5
Cc1cccc(N(CC(=O)Nc2ccc(F)cc2)S(C)(=O)=O)c1 | -13.1 | 7.1 | 6.5 | -2.2 | -0.162 | -1.7
O=C1CC(c2ccccc2)CC(O)=C1C=NCc1ccc(Cl)cc1 (centres undefined) | -3.4 | 7.0 | -1.8 | -1.6 | -0.0365 | -6.3
C/C(=N\O)C(=O)OC1CC(C)CCC1C(C)C (centres undefined) | 5.8 | 7.7 | -0.9 | 3.3 | -4.71* | -4.4
COc1cc(C(=O)OC2CC3CCC2(C)C3(C)C)ccc1OC(C)=O (centres undefined) | x | x | x | x | -1.22 | x
